Experiments:
[1] = target: Monoamine transporters; serotonin & dopamine (Rattus norvegicus) (UniProt P31652+P23977); assay: Selectivity for Dopamine and Serotonin transporters; assay type: protein assay
[2] = target: Sodium-dependent dopamine transporter (Rattus norvegicus, UniProt P23977); assay: In vitro binding affinity towards dopamine transporter in rat striatal membranes by […] displacement.; assay type: cell membranes, Striatum, Membrane
Summary of the method: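 Crude membranes of rat corpus striatum in Tris-citrate buffer (pH 7.4) with Na+ and Mg2+ (4 mM). Six concentrations, duplicate; computer-fit IC50 converted to Ki via Cheng–Prusoff relation using radioligand K_d.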

[3] = target: Monoamine transporters; Norepininephrine & dopamine (Rattus norvegicus) (UniProt P23977+Q9WTR4); assay: Selectivity for Dopamine and Norepinephrine transporters; assay type: protein assay
[4] = target: Sodium-dependent serotonin transporter (Rattus norvegicus, UniProt P31652); assay: In vitro binding affinity towards serotonin transporter in rat cerebral cortical homogenates by [3H]paroxetine displacement.
Sequence of Sodium-dependent serotonin transporter (P31652 whole entry): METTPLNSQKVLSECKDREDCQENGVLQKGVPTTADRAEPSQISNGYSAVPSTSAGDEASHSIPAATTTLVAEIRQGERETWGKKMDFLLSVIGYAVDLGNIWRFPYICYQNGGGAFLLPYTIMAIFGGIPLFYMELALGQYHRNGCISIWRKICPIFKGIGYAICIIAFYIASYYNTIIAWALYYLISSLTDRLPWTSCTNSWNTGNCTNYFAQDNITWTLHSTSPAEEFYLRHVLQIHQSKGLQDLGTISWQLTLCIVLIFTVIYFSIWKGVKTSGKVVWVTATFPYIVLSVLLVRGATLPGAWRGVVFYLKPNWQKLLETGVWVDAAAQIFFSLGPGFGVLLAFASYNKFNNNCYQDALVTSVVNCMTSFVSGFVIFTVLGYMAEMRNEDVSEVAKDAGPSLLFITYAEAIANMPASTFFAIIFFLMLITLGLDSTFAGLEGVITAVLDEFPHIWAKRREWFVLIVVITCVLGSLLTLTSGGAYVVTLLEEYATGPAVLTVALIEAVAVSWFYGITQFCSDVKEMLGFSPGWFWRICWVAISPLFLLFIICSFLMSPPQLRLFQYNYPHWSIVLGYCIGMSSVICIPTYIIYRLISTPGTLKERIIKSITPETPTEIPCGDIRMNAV

[5] = target: Norepinephrine transporter (Rattus norvegicus, UniProt Q9WTR4); assay: In vitro binding affinity towards Norepinephrine transporter rat cerebral cortical homogenates by [3H]nisoxetine displacement.
Sequence of Norepinephrine transporter (Q9WTR4 whole entry): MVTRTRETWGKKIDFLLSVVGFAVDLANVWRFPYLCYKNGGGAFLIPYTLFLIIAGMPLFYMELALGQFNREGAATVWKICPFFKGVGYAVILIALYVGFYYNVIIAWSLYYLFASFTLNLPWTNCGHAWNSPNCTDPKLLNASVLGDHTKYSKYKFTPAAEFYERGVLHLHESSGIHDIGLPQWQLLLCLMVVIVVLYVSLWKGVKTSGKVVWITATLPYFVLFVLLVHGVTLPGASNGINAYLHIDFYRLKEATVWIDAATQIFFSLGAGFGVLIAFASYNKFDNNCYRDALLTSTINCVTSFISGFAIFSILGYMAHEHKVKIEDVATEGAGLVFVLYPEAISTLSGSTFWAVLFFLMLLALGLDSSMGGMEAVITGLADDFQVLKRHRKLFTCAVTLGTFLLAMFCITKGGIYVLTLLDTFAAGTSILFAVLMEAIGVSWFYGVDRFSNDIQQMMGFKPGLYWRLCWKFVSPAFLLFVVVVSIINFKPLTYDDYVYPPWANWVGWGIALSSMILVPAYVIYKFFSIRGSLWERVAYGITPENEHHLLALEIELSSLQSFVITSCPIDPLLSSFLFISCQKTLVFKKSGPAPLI
Summary of the method: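 Crude membrane fraction of rat frontoparietal cerebral cortex in 50 mM Tris-HCl (pH 7.4) with Na+, K+ (5 mM). Typically six concentrations in duplicate; curves computer-fit for IC50, converted to Ki = IC50/(1 + [L]/K_d).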

Sequence of Sodium-dependent dopamine transporter (P23977 whole entry): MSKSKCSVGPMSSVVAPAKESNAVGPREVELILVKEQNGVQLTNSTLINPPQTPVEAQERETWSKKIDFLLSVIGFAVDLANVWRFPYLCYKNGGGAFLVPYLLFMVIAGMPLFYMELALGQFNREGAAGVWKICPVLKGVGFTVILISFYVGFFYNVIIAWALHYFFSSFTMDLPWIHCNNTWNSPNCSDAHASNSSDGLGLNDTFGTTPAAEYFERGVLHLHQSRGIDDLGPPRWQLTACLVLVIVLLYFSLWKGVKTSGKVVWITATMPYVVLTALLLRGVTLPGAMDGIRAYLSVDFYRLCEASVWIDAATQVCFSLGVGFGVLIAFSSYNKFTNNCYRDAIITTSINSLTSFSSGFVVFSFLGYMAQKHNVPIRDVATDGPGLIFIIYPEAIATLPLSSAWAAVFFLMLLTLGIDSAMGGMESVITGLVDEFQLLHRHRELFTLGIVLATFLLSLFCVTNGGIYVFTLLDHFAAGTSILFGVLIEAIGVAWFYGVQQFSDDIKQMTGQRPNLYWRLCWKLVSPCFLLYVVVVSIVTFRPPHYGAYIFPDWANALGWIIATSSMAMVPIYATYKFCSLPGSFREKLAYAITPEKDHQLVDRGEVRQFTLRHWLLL
Sequence of Monoamine transporters; serotonin & dopamine (Rattus norvegicus) (P23977 whole entry, looked up): as the sequence (P23977 whole entry) above
Sequence of Monoamine transporters; serotonin & dopamine (Rattus norvegicus) (P31652 whole entry, looked up): as the sequence (P31652 whole entry) above

COC(=O)C1C(c2ccc(I)cc2)CC2CCC1N2CC(F)F (stereo unspecified)
Selectivity [1]: 0.636
Ki [2]: 15.1 nM
Selectivity [3]: > 330
Ki [4]: 9.6 nM
Ki [5]: > 5000 nM

CC(C)OC(=O)C1C(c2ccc(I)cc2)CC2CCC1N2CCF (stereo unspecified)
Selectivity [1]: 4.9
Ki [2]: 4.4 nM
Selectivity [3]: > 2300
Ki [4]: 21.7 nM
Ki [5]: > 10000 nM

COC(=O)C1C(c2ccc(I)cc2)CC2CCC1N2CCCCl (stereo unspecified)
Selectivity [1]: 0.1
Ki [2]: 3.1 nM
Selectivity [3]: 31
Ki [4]: 0.32 nM
Ki [5]: 96 nM

COC(=O)[C@@H]1C2CCC(C[C@@H]1c1ccc(I)cc1)N2CCCN1C(=O)c2ccccc2C1=O (stereo partly specified)
Selectivity [1]: 0.065
Ki [2]: 9.1 nM
Selectivity [3]: 8.1
Ki [4]: 0.59 nM
Ki [5]: 73.7 nM

COC(=O)[C@@H]1C2CCC(C[C@@H]1c1ccc(I)cc1)N2CC(=O)N(C)C (stereo partly specified)
Selectivity [1]: 0.524
Ki [2]: 12.2 nM
Selectivity [3]: 42.8
Ki [4]: 6.4 nM
Ki [5]: 522 nM

COC(=O)C1C(c2ccc(I)cc2)CC2CCC1N2CC(OC)OC (stereo unspecified)
Selectivity [1]: 0.249
Ki [2]: 6.8 nM
Selectivity [3]: 16.2
Ki [4]: 1.69 nM
Ki [5]: 110 nM

COC(=O)C1C(c2ccc(I)cc2)CC2CCC1N2CCCOS(C)(=O)=O (stereo unspecified)
Selectivity [1]: 0.477
Ki [2]: 36.3 nM
Selectivity [3]: 138
Ki [4]: 17.3 nM
Ki [5]: 5000 nM

COC(=O)C1C(c2ccc(I)cc2)CC2CCC1N2CC1CC1 (stereo unspecified)
Selectivity [1]: 0.302
Ki [2]: 4.3 nM
Selectivity [3]: 45.6
Ki [4]: 1.3 nM
Ki [5]: 198 nM

COC(=O)C1C(c2ccc(I)cc2)CC2CCC1N2CCCI (stereo unspecified)
Selectivity [1]: 0.227
Ki [2]: 38.9 nM
Selectivity [3]: 129
Ki [4]: 8.84 nM
Ki [5]: 5000 nM

CC(C)OC(=O)C1C(c2ccc(I)cc2)CC2CCC1N2CCCF (stereo unspecified)
Selectivity [1]: 40.6
Ki [2]: 1.2 nM
Selectivity [3]: 8300
Ki [4]: 48.7 nM
Ki [5]: 10000 nM

COC(=O)C1C(c2ccc(I)cc2)CC2CCC1N2CCCBr (stereo unspecified)
Selectivity [1]: 0.137
Ki [2]: 2.56 nM
Selectivity [3]: 64.1
Ki [4]: 0.35 nM
Ki [5]: 164 nM

COC(=O)C1C(c2ccc(I)cc2)CC2CCC1N2CCF (stereo unspecified)
Selectivity [1]: 0.035
Ki [2]: 4 nM
Selectivity [3]: 23.2
Ki [4]: 0.14 nM
Ki [5]: 93 nM

COC(=O)CN1C2CCC1C(C(=O)OC)C(c1ccc(I)cc1)C2 (stereo unspecified)
Selectivity [1]: 0.068
Ki [2]: 11.9 nM
Selectivity [3]: 2.5
Ki [4]: 0.81 nM
Ki [5]: 29.1 nM

COC(=O)[C@H]1[C@@H](c2ccc(F)cc2)C[C@H]2CC[C@H]1N2C
Ki [4]: 181 nM
Ki [5]: 635 nM

COC(=O)C1C(c2ccc(I)cc2)CC2CCC1N2C (stereo unspecified)
Selectivity [1]: 0.32
Ki [2]: 1.4 nM
Selectivity [3]: 2
Ki [5]: 2.8 nM

COC(=O)C1C(c2ccc(I)cc2)CC2CCC1N2CCCO (stereo unspecified)
Selectivity [1]: 0.463
Ki [2]: 5.39 nM
Selectivity [3]: 40.3
Ki [4]: 2.5 nM
Ki [5]: 217 nM

COC(=O)C1C(c2ccc(I)cc2)CC2CCC1N2CCCF (stereo unspecified)
Selectivity [1]: 0.032
Ki [2]: 3.5 nM
Selectivity [3]: 18
Ki [4]: 0.11 nM
Ki [5]: 63 nM

COC(=O)C1C(c2ccc(I)cc2)CC2CCC1N2C(=O)C(C)C (stereo unspecified)
Selectivity [1]: 0.049
Ki [2]: 2100 nM
Selectivity [3]: > 4.8
Ki [4]: 102 nM
Ki [5]: > 10000 nM

Source: ChEMBL document CHEMBL1129668 (J Med Chem, 1996)
